Reference: ChEMBL document CHEMBL1122688, “Antimycotic azoles. 7. Synthesis and antifungal properties of a series of novel triazol-3-ones” (1984)

Columns and labels:
[1] = In vivo activity against vaginal candidoses in rats, measured as the ratio of animals cured/animals infected (C/I) at dose 2.5 mg/kg; C/I = 4/8; assay type: functional
[2] = In vivo activity against vaginal candidoses in rats, measured as the ratio of animals cured/animals infected (C/I) at dose 0.63 mg/kg; C/I = 0/4; assay type: functional
[3] = tested on: Trichophyton rubrum; test: In vitro antifungal activity against Trichophyton rubrum; assay type: functional
How it was run: (§1)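 Fungal growth-inhibition screen (Godefroi method) against dermatophytes, yeasts, moulds and other fungi. The value is the lowest concentration (µg/mL) giving total inhibition of growth, tested up to 100 µg/mL.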

[4] = tested on: Saprolegnia; test: In vitro antifungal activity against Saprolegnia sp; assay type: functional; how it was run: as §1
[5] = In vitro antifungal activity against Mucor sp; assay type: functional; how it was run: as §1
[6] = tested on: Candida tropicalis; test: In vitro antifungal activity against Candida tropicalis; assay type: functional; how it was run: as §1
[7] = tested on: Trichophyton benhamiae; test: In vitro antifungal activity against Trichophyton mentagrophytes; assay type: functional, Arthroderma benhamiae; how it was run: as §1
[8] = In vivo activity against microsporosis guinea pig, measured as the ratio of animals cured/animals infected (C/I) at dose 2.5 mg/kg; C/I = 0/6; assay type: functional
[9] = tested on: Cryptococcus neoformans; test: In vitro antifungal activity against Cryptococcus neoformans; assay type: functional; how it was run: as §1
[10] = tested on: Candida albicans; test: In vitro antifungal activity against Candida albicans; assay type: functional; how it was run: as §1
[11] = In vivo activity against microsporosis guinea pig, measured as the ratio of animals cured/animals infected (C/I) at dose 10 mg/kg; C/I = 4/6; assay type: functional
[12] = tested on: Microsporum canis; test: In vitro antifungal activity against Microsporum canis; assay type: functional; how it was run: as §1
[13] = In vivo activity against microsporosis guinea pig, measured as the ratio of animals cured/animals infected (C/I) at dose 1.25 mg/kg; C/I = 0/2; assay type: functional
[14] = tested on: Phialophora verrucosa; test: In vitro antifungal activity against Phialophora verrucosa; assay type: functional; how it was run: as §1
[15] = In vivo activity against vaginal candidoses in rats, measured as the ratio of animals cured/animals infected (C/I) at dose 1.25 mg/kg; C/I = 1/6; assay type: functional
[16] = tested on: Sporothrix schenckii; test: In vitro antifungal activity against Sporothrix schenck ii; assay type: functional; how it was run: as §1
[17] = tested on: Aspergillus fumigatus; test: In vitro antifungal activity against Aspergillus fumigatus; assay type: functional; how it was run: as §1
[18] = In vivo activity against vaginal candidoses in rats, measured as the ratio of animals cured/animals infected (C/I) at dose 2.5 mg/kg; C/I = 9/10; assay type: functional
[19] = In vivo activity against microsporosis guinea pig, measured as the ratio of animals cured/animals infected (C/I) at dose 1.25 mg/kg; C/I = 0/6; assay type: functional
[20] = In vivo activity against vaginal candidoses in rats, measured as the ratio of animals cured/animals infected (C/I) at dose 0.63 mg/kg; C/I = 3/10; assay type: functional
[21] = tested on: Rattus norvegicus; test: In vivo activity against vaginal candidoses in rats, measured as the ratio of animals cured/animals infected (C/I) at dose 1.25 mg/kg; C/I = 9/10; assay type: functional
[22] = In vivo activity against microsporosis guinea pig, measured as the ratio of animals cured/animals infected (C/I) at dose 2.5 mg/kg; C/I = 0/5; assay type: functional
[23] = In vivo activity against microsporosis guinea pig, measured as the ratio of animals cured/animals infected (C/I) at dose 10 mg/kg; C/I = 1/8; assay type: functional
[24] = In vivo activity against vaginal candidoses in rats, measured as the ratio of animals cured/animals infected (C/I) at dose 10 mg/kg; C/I = 6/6; assay type: functional
[25] = In vivo activity against vaginal candidoses in rats, measured as the ratio of animals cured/animals infected (C/I) at dose 2.5 mg/kg; C/I = 1/2; assay type: functional
[26] = In vivo activity against microsporosis guinea pig, measured as the ratio of animals cured/animals infected (C/I) at dose 10 mg/kg; C/I = 1/4; assay type: functional
[27] = In vivo activity against vaginal candidoses in rats, measured as the ratio of animals cured/animals infected (C/I) at dose 2.5 mg/kg; C/I = 0/2; assay type: functional
[28] = In vivo activity against microsporosis guinea pig, measured as the ratio of animals cured/animals infected (C/I) at dose 20 mg/kg; C/I = 2/2; assay type: functional
[29] = In vivo activity against microsporosis guinea pig, measured as the ratio of animals cured/animals infected (C/I) at dose 10 mg/kg; C/I = 0/2; assay type: functional
[30] = In vivo activity against vaginal candidoses in rats, measured as the ratio of animals cured/animals infected (C/I) at dose 10 mg/kg; C/I = 3/4; assay type: functional
[31] = In vivo activity against microsporosis guinea pig, measured as the ratio of animals cured/animals infected (C/I) at dose 1.25 mg/kg; 0/4; assay type: functional
[32] = In vivo activity against microsporosis guinea pig, measured as the ratio of animals cured/animals infected (C/I) at dose 10 mg/kg; 2/2; assay type: functional
[33] = In vivo activity against microsporosis guinea pig, measured as the ratio of animals cured/animals infected (C/I) at dose 2.5 mg/kg; 4/6; assay type: functional
[34] = In vivo activity against vaginal candidoses in rats, measured as the ratio of animals cured/animals infected (C/I) at dose 1.25 mg/kg; 1/2; assay type: functional
[35] = In vivo activity against vaginal candidoses in rats, measured as the ratio of animals cured/animals infected (C/I) at dose 2.5 mg/kg; 3/6; assay type: functional
[36] = In vivo activity against vaginal candidoses in rats, measured as the ratio of animals cured/animals infected (C/I) at dose 0.63 mg/kg; 1/6; assay type: functional
[37] = tested on: Rattus norvegicus; test: In vivo activity against vaginal candidoses in rats, measured as the ratio of animals cured/animals infected (C/I) at dose 1.25 mg/kg; C/I = 5/6; assay type: functional
[38] = In vivo activity against vaginal candidoses in rats, measured as the ratio of animals cured/animals infected (C/I) at dose 2.5 mg/kg; C/I = 4/6; assay type: functional
[39] = In vivo activity against vaginal candidoses in rats, measured as the ratio of animals cured/animals infected (C/I) at dose 10 mg/kg; C/I = 2/2; assay type: functional
[40] = In vivo activity against vaginal candidoses in rats, measured as the ratio of animals cured/animals infected (C/I) at dose 0.63 mg/kg; C/I = 4/8; assay type: functional
[41] = In vivo activity against microsporosis guinea pig, measured as the ratio of animals cured/animals infected (C/I) at dose 2.5 mg/kg; C/I = 0/2; assay type: functional
[42] = In vivo activity against vaginal candidoses in rats, measured as the ratio of animals cured/animals infected (C/I) at dose 2.5 mg/kg; 0/2; assay type: functional
[43] = In vivo activity against microsporosis guinea pig, measured as the ratio of animals cured/animals infected (C/I) at dose 20 mg/kg; 0/2; assay type: functional
[44] = In vivo activity against vaginal candidoses in rats, measured as the ratio of animals cured/animals infected (C/I) at dose 10 mg/kg; 1/2; assay type: functional
[45] = In vivo activity against microsporosis guinea pig, measured as the ratio of animals cured/animals infected (C/I) at dose 20 mg/kg; C/I = 1/6
[46] = In vivo activity against vaginal candidoses in rats, measured as the ratio of animals cured/animals infected (C/I) at dose 0.63 mg/kg; C/I = 0/2; assay type: functional
[47] = In vivo activity against vaginal candidoses in rats, measured as the ratio of animals cured/animals infected (C/I) at dose 2.5 mg/kg; C/I = 1/4; assay type: functional

Compound | Inhibition [3] [µg/mL] | Inhibition [4] [µg/mL] | Inhibition [5] [µg/mL] | Inhibition [6] [µg/mL] | Inhibition [7] [µg/mL] | Inhibition [9] [µg/mL] | Inhibition [10] [µg/mL] | Inhibition [12] [µg/mL] | Inhibition [14] [µg/mL] | Inhibition [16] [µg/mL] | Inhibition [17] [µg/mL] | other results
CCCCn1nc(C)n(-c2ccc(N3CCN(c4ccc(OC[C@@H]5COC(Cn6ccnc6)(c6ccc(Cl)cc6Cl)O5)cc4)CC3)cc2)c1=O (stereo partly drawn) | 10 | >100 | >100 | 1 | 10 | 100 | 100 | >100 | >100 | >100 | >100 | C/I ratio [1]: 0.5; C/I ratio [2]: 0; C/I ratio [8]: 0; C/I ratio [11]: 0.667; C/I ratio [13]: 0; C/I ratio [15]: 1
CCCn1ncn(-c2ccc(N3CCN(c4ccc(OC[C@@H]5COC(Cn6cncn6)(c6ccc(Cl)cc6Cl)O5)cc4)CC3)cc2)c1=O (stereo partly drawn) | 1 | >100 | >100 | 100 | 100 | 100 | >100 | >100 | >100 | >100 | >100 | C/I ratio [18]: 9; C/I ratio [19]: 0; C/I ratio [20]: 0.3; C/I ratio [21]: 0.9; C/I ratio [22]: 0; C/I ratio [23]: 1; C/I ratio [24]: 6
CCCn1nc(CC)n(-c2ccc(N3CCN(c4ccc(OC[C@@H]5COC(Cn6ccnc6)(c6ccc(Cl)cc6Cl)O5)cc4)CC3)cc2)c1=O (stereo partly drawn) | 100 | >100 | >100 | 10 | 10 | >100 | 100 | >100 | >100 | >100 | >100 | C/I ratio [25]: 1; C/I ratio [26]: 1
Cc1nn(C)c(=O)n1-c1ccc(N2CCN(c3ccc(OC[C@@H]4COC(Cn5ccnc5)(c5ccc(Cl)cc5Cl)O4)cc3)CC2)cc1 (stereo partly drawn) | 100 | >100 | >100 | > 100 | 10 | >100 | 100 | 100 | >100 | >100 | 100 | C/I ratio [27]: 0; C/I ratio [28]: 2; C/I ratio [29]: 0; C/I ratio [30]: 0.75
C=CCn1ncn(-c2ccc(N3CCN(c4ccc(OC[C@@H]5COC(Cn6cncn6)(c6ccc(Cl)cc6Cl)O5)cc4)CC3)cc2)c1=O (stereo partly drawn) | – | – | – | – | – | – | – | – | – | – | – | C/I ratio [31]: 0; C/I ratio [32]: 2; Lowest level of total inhibition [12]: > 100 µg/mL; C/I ratio [33]: 0.667; C/I ratio [34]: 1; C/I ratio [35]: 0.5; C/I ratio [36]: 1
Cn1ncn(-c2ccc(N3CCN(c4ccc(OC[C@@H]5COC(Cn6cncn6)(c6ccc(Cl)cc6Cl)O5)cc4)CC3)cc2)c1=O (stereo partly drawn) | 10 | >100 | >100 | 10 | 1 | 100 | 100 | >100 | 100 | >100 | >100 | C/I ratio [37]: 5; C/I ratio [38]: 4; C/I ratio [39]: 1; C/I ratio [13]: 0; C/I ratio [40]: 0.5; C/I ratio [41]: 0; C/I ratio [23]: 1
CC(=O)N1CCN(c2ccc(OC[C@@H]3COC(Cn4cncn4)(c4ccc(Cl)cc4Cl)O3)cc2)CC1 (stereo partly drawn) | – | – | – | – | – | – | – | 100 | – | – | – | C/I ratio [42]: 0; C/I ratio [43]: 0; C/I ratio [44]: 1
CCCCn1ncn(-c2ccc(N3CCN(c4ccc(OC[C@@H]5COC(Cn6cncn6)(c6ccc(Cl)cc6Cl)O5)cc4)CC3)cc2)c1=O (stereo partly drawn) | >100 | >100 | >100 | >100 | 100 | >100 | >100 | >100 | >100 | >100 | >100 | C/I ratio [27]: 0; C/I ratio [45]: 1
CCCn1nc(C)n(-c2ccc(N3CCN(c4ccc(OC[C@@H]5COC(Cn6cncn6)(c6ccc(Cl)cc6Cl)O5)cc4)CC3)cc2)c1=O (stereo partly drawn) | >100 | >100 | >100 | 100 | 1 | 100 | 100 | >100 | >100 | >100 | >100 | C/I ratio [46]: 0; C/I ratio [47]: 1
